Source: ChEMBL document CHEMBL4392826, “Prototyping kinase inhibitor-cytotoxin anticancer mutual prodrugs activated by tumour hypoxia: A chemical proof of concept study” (Bioorg Med Chem Lett, 2019)

Assays:
[1] = tested on: MDA-MB-468; experiment: Cytotoxicity against human MDA-MB-468 cells incubated for 4 hrs under hypoxic condition followed by compound washout and measured after 5 days by SRB assay; type: functional, cell-based
Method in brief: (§1)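 Antiproliferative IC50 in MDA-MB-468 triple-negative breast or SW620 colon cancer cells, exposed under aerobic or anoxic conditions; mean ± std dev, n = 3.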

[2] = tested on: MDA-MB-468; experiment: Cytotoxicity against human MDA-MB-468 cells incubated for 4 hrs under aerobic condition followed by compound washout and measured after 5 days by SRB assay; type: cell-based; method in brief: as §1
[3] = tested on: SW-620; experiment: Selectivity ratio of IC50 for human SW620 cells under aerobic condition to IC50 for human SW620 cells under hypoxic condition
Method in brief: (§2)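 Hypoxic cytotoxicity ratio: aerobic IC50 divided by anoxic IC50 in the same cell line (MDA-MB-468 or SW620).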

[4] = tested on: MDA-MB-468; experiment: Selectivity ratio of IC50 for human MDA-MB-468 cells under aerobic condition to IC50 for human MDA-MB-468 cells under hypoxic condition; method in brief: as §2
[5] = tested on: SW-620; experiment: Cytotoxicity against human SW620 cells incubated for 4 hrs under hypoxic condition followed by compound washout and measured after 5 days by SRB assay; type: functional, cell-based; method in brief: as §1
[6] = tested on: SW-620; experiment: Cytotoxicity against human SW620 cells incubated for 4 hrs under aerobic condition followed by compound washout and measured after 5 days by SRB assay; type: cell-based; method in brief: as §1
[7] = Ratio of test compound IC50 to floxuridine IC50 for human SW620 cells incubated for 4 hrs under aerobic condition followed by compound washout and measured after 5 days by SRB assay; type: ADME, cell-based, SW-620; settings: read-out: Ratio IC50
Method in brief: (§3)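 Deactivation ratio: aerobic antiproliferative IC50 of the prodrug divided by aerobic IC50 of the parent cytotoxin control (floxuridine). IC50 values were means ± std dev, n = 3, determined in MDA-MB-468 triple-negative breast or SW620 colon cancer cells.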

[8] = Electrochemical behavior of the compound assessed as one-elctron reduction potential at 50 uM in pH 7 deaerated phosphate buffered by pulse radiolysis
[9] = Ratio of test compound IC50 to floxuridine IC50 for human MDA-MB-468 cells incubated for 4 hrs under aerobic condition followed by compound washout and measured after 5 days by SRB assay; type: ADME, cell-based; settings: read-out: Ratio IC50; method in brief: as §3
[10] = Electrochemical behavior of the compound assessed as one-elctron reduction potential at 0.42 uM in tert-butanol by pulse radiolysis
[11] = Ratio of test compound IC50 to melphalan IC50 for human MDA-MB-468 cells incubated for 4 hrs under aerobic condition followed by compound washout and measured after 5 days by SRB assay; type: ADME, cell-based; settings: read-out: Ratio IC50
Method in brief: (§4)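 Deactivation ratio: aerobic IC50 of the prodrug divided by the aerobic IC50 of the parent control cytotoxin, in the same cell line (MDA-MB-468 or SW620).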

[12] = Aqueous solubility of the compound; type: physicochemical; settings: buffer
[13] = Ratio of test compound IC50 to melphalan IC50 for human SW620 cells incubated for 4 hrs under aerobic condition followed by compound washout and measured after 5 days by SRB assay; type: ADME, cell-based, SW-620; settings: read-out: Ratio IC50; method in brief: as §4

Row | Compound | IC50 [1] [µM] | IC50 [2] [µM] | Ratio IC50 [3] | Ratio IC50 [4] | IC50 [5] [µM] | IC50 [6] [µM] | selectivity ratio at 4 h [7] | Activity [8] [mV] | selectivity ratio at 4 h [9] | Activity [10] [mV] | selectivity ratio at 4 h [11] | solubility [12] | selectivity ratio at 4 h [13]
1 | Cn1c(COP(=O)(NCCBr)NCCBr)cnc1[N+](=O)[O-] [EVOFOSFAMIDE] | 0.0062 | 4.4 | 396 | 710 | 0.052 | 20.6 |  |  |  |  |  |  | 
2 | N[C@@H](Cc1ccc(N(CCCl)CCCl)cc1)C(=O)O [MELPHALAN] | 0.81 | 1 | 1.5 | 1.2 | 1.22 | 1.81 |  |  |  |  |  |  | 
3 | Cc1cc(C)c(/C=C(\C(=O)OC[C@H]2O[C@@H](n3cc(F)c(=O)[nH]c3=O)C[C@@H]2O)c2ccccc2[N+](=O)[O-])[nH]1 | 248 | 83.9 | 1.3 | <1 | 14 | 18.7 | 19.4 | -509 | 3.1 |  |  |  | 
4 | O=c1[nH]c(=O)n([C@H]2C[C@H](O)[C@@H](CO)O2)cc1F [FLOXURIDINE] | 45.5 | 27.4 | <1 | <1 | 1.48 | 0.96 |  |  |  |  |  |  | 
5 | Nc1n[n+]([O-])c2ccccc2[n+]1[O-] [TIRAPAZAMINE] | 1.3 | 105 | 76 | 81 | 1.2 | 91 |  |  |  |  |  |  | 
6 | Cc1cc(C)c(/C=C(\C(=O)Nc2ccc(N(CCO)CCO)cc2)c2ccccc2[N+](=O)[O-])[nH]1 |  |  |  |  |  |  |  |  |  | -550 |  |  | 
7 | Cc1cc(C)c(/C=C(\C(=O)Nc2ccc(N(CCCl)CCCl)cc2)c2ccccc2[N+](=O)[O-])[nH]1 | 7.38 | 8.31 | <1 | 1.1 | 12.7 | 11.5 |  |  |  |  | 8.3 | Insoluble | 6.3
